This is an account of results in ChEMBL document CHEMBL3297681, “Design, synthesis, and biological evaluations of tumor-targeting dual-warhead conjugates for a taxoid-camptothecin combination chemotherapy” (J Med Chem, 2014).

The subject of series [1] is MX1. Put plainly: Cytotoxicity against human MX1 cells overexpressing biotin receptor assessed as growth inhibition treated for 24 hrs then incubated 48 hrs with camptothecin by MTT assay in presence of camptothecin. Format: functional, cell-based. A digest of the protocol: (§1)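 Cells were seeded at 8000–10000 per well and preincubated 24 h. Taxoid was given first for 24 h at 37 °C. An equimolar amount of camptothecin was then added for another 48 h at 37 °C. Viability was read by MTT at 570 nm, and IC50 came from a four-parameter logistic fit, in triplicate.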
For orientation: Tetrazolium dyes change colour on reduction, which living cells bring about.

For series [2], the system named is MCF7. Put plainly: Cytotoxicity against human MCF7 cells overexpressing biotin receptor assessed as growth inhibition treated for 24 hrs then incubated 48 hrs with camptothecin by MTT assay in presence of camptothecin. It is filed as functional, cell-based. A digest of the protocol: as §1
For series [3], the system named is L1210. Put plainly: Cytotoxicity against mouse L1210 cells overexpressing folate receptor assessed as growth inhibition at 1:1 compound to camptothecin ratio after 72 hrs by MTT assay in presence of camptothecin. Format: functional, cell-based. To be noted: L1210, 72 h. In outline:
(§2)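 Cells were exposed simultaneously to an equimolar taxoid/camptothecin mixture for 72 h at 37 °C. Viability was read by MTT (0.5 mg/mL, 3 h, absorbance 570 nm). IC50 came from a four-parameter logistic fit of viability against concentration, in triplicate.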

The test system of series [4] is L1210. Put plainly: Cytotoxicity against mouse L1210 cells overexpressing folate receptor assessed as growth inhibition pretreated for 24 hrs with camptothecin then incubated for 48 hrs by MTT assay in presence of camptothecin. It is filed as functional, cell-based. In outline:
(§3)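 Cells were seeded at 8000–10000 per well and preincubated 24 h. Camptothecin serial dilutions were given first for 24 h at 37 °C. An equimolar amount of taxoid was then added for a further 48 h at 37 °C. Viability was read by MTT at 570 nm, and IC50 came from a four-parameter logistic fit, in triplicate.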

For series [5], the system named is MCF7. Put plainly: Cytotoxicity against human MCF7 cells overexpressing biotin receptor assessed as growth inhibition after 72 hrs by MTT assay. Format: functional, cell-based. In outline:
(§4)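 Continuous 72 h exposure at 37 °C. Cells were seeded at 0.5–1.5 × 10^4 per well, and adherent lines were left to settle overnight before the medium was refreshed. DMSO was ≤1%. Read-out was MTT (0.5 mg/mL, 3 h), with formazan dissolved in 0.1 N HCl/2-propanol plus 10% Triton X-100 and absorbance read at 570 nm. IC50 came from a four-parameter logistic fit, in triplicate.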

The nature of series [6]: Cytotoxicity against mouse ID8 cells overexpressing biotin receptor assessed as growth inhibition after 72 hrs by MTT assay. It is filed as functional, cell-based. A digest of the protocol:
as §4

The test system of series [7] is MCF7. Put plainly: Cytotoxicity against human MCF7 cells overexpressing biotin receptor assessed as growth inhibition at 1:1 compound to camptothecin ratio after 72 hrs by MTT assay in presence of camptothecin. The following applies: MCF7, 72 h. Format: functional, cell-based. A digest of the protocol:
as §2

Series [8] has as its system MCF7. Put plainly: Cytotoxicity against human MCF7 cells overexpressing biotin receptor assessed as growth inhibition pretreated for 24 hrs with camptothecin then incubated for 48 hrs by MTT assay in presence of camptothecin. It is filed as functional, cell-based. In outline:
as §3

Series [9] has as its system MX1. Put plainly: Cytotoxicity against human MX1 cells overexpressing biotin receptor assessed as growth inhibition pretreated for 24 hrs with camptothecin then incubated for 48 hrs by MTT assay in presence of camptothecin. Format: functional, cell-based. In outline:
as §3

Series [10] relates to L1210. Put plainly: Cytotoxicity against mouse L1210 cells overexpressing biotin receptor assessed as growth inhibition after 72 hrs by MTT assay. To be noted: L1210, 72 h.
The subject of series [11] is MX1. Put plainly: Cytotoxicity against human MX1 cells overexpressing biotin receptor assessed as growth inhibition after 72 hrs by MTT assay. It is filed as functional, cell-based. A digest of the protocol:
as §4

Series [12] in a line: Cytotoxicity against human WI38 cells assessed as growth inhibition after 72 hrs by MTT assay. The following applies: WI-38, 72 h.
Series [13] is described as follows: Cytotoxicity against mouse ID8 cells overexpressing biotin receptor assessed as growth inhibition treated for 24 hrs then incubated 48 hrs with camptothecin by MTT assay in presence of camptothecin. It is filed as functional, cell-based. A digest of the protocol:
as §1

The nature of series [14]: Cytotoxicity against mouse ID8 cells overexpressing biotin receptor assessed as growth inhibition at 1:1 compound to camptothecin ratio after 72 hrs by MTT assay in presence of camptothecin. It is filed as functional, cell-based. To be noted: ID8, 72 h. In outline:
as §2

Series [15] can be described thus: Cytotoxicity against mouse ID8 cells overexpressing biotin receptor assessed as growth inhibition pretreated for 24 hrs with camptothecin then incubated for 48 hrs by MTT assay in presence of camptothecin. Format: functional, cell-based. A digest of the protocol: as §3
Series [16] concerns MX1. Put plainly: Cytotoxicity against human MX1 cells overexpressing biotin receptor assessed as growth inhibition at 1:1 compound to camptothecin ratio after 72 hrs by MTT assay in presence of camptothecin. It is filed as functional, cell-based. To be noted: MX1, 72 h. In outline:
as §2

Series [17] deals with L1210. Put plainly: Cytotoxicity against mouse L1210 cells overexpressing folate receptor assessed as growth inhibition treated for 24 hrs then incubated 48 hrs with camptothecin by MTT assay in presence of camptothecin. Format: functional, cell-based. In outline:
as §1

The nature of series [18]: Cytotoxicity against mouse ID8 cells overexpressing biotin receptor assessed as growth inhibition after 24 hrs by MTT assay. It is filed as functional, cell-based.
In series [19] the test system is L1210. Put plainly: Cytotoxicity against mouse L1210 cells overexpressing folate receptor assessed as growth inhibition after 24 hrs by MTT assay. Format: functional, cell-based. In outline: (§5)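 Conjugate was incubated with cells for 24 h at 37 °C, then removed by PBS washing. GSH-OEt (6 equiv to conjugate) in medium was added to release drug, followed by a further 48 h at 37 °C (72 h total). Read-out was MTT at 570 nm. IC50 came from a four-parameter logistic fit, in triplicate.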

In series [20] the test system is MX1. Put plainly: Cytotoxicity against human MX1 cells overexpressing biotin receptor assessed as growth inhibition after 24 hrs by MTT assay. Format: functional, cell-based. A digest of the protocol: as §5
Series [21] can be described thus: Drug uptake in mouse ID8 cells at 10 uM after 10 hrs by confocal fluorescence microscopy analysis. Format: ADME, cell-based. To be noted: id8, 10 h. In outline:
(§6)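 Cells were incubated with 10 μM conjugate at 37 °C for 10 h, washed thoroughly, and resuspended in PBS. Internalization was imaged by confocal microscopy using camptothecin's intrinsic fluorescence.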

Series [22] relates to MCF7. Put plainly: Drug uptake in human MCF7 cells at 10 uM after 10 hrs by confocal fluorescence microscopy analysis. It is filed as ADME, cell-based. The following applies: mcf7, 10 h. A digest of the protocol: as §6
The test system of series [23] is MCF7. Put plainly: Cytotoxicity against human MCF7 cells overexpressing biotin receptor assessed as growth inhibition after 24 hrs by MTT assay. Format: functional, cell-based. In outline: as §5
The nature of series [24]: Cytotoxicity against human WI38 cells overexpressing biotin receptor assessed as growth inhibition after 72 hrs by MTT assay. The following applies: wi-38. It is filed as functional, cell-based. In outline:
as §4

Series [25] concerns L1210. Put plainly: Cytotoxicity against mouse L1210 cells overexpressing folate receptor assessed as growth inhibition after 72 hrs by MTT assay. It is filed as functional, cell-based. A digest of the protocol: as §4

Some results are limits rather than exact numbers.

By IC50 is commonly meant the concentration needed to halve the response being measured. For the molecule `CC(=O)O[C@@]12CCO[C@@H]1C[C@H](O)[C@@]1(C)C(=O)[C@H](OC(=O)C3CC3)C3=C(C)[C@@H](OC(=O)[C@H](O)[C@H](C=C(C)C)NC(=O)OC(C)(C)C)C[C@@](O)([C@@H](OC(=O)c4ccccc4)[C@H]21)C3(C)C`, the IC50 in series [1] amounted to 1.98 nM; in series [2], 0.33 nM; in series [3] it was 4.14 nM; in series [4] it was 949 nM; in series [5] (Homo sapiens, MCF7, 72 h), 0.44 nM; in [6] (Mus musculus, ID8, 72 h), 1.11 nM. For the same molecule, the IC50 is 0.4 nM in series [7]; 79.2 nM in series [8]; over 5000 nM in [9]; 2.14 nM in series [10]; 2.01 nM in series [11] (Homo sapiens, MX1, 72 h); 5.89 nM in series [12]. Besides, the IC50 in series [13] amounted to 0.96 nM; in series [14], 1.02 nM; in [15], 110 nM; in series [16], 1.88 nM; in series [17], 3.51 nM.

For the molecule `CC[C@@]1(OC(=O)Cc2ccccc2SSC(C)CCC(=O)NCCOCCOCCOCCn2cc(CNc3nc(NCCNC(=O)CCC(C)SSc4ccccc4CC(=O)O[C@@H](C(=O)O[C@H]4C[C@@]5(O)[C@@H](OC(=O)c6ccccc6)[C@@H]6[C@]7(OC(C)=O)CCO[C@@H]7C[C@H](O)[C@@]6(C)C(=O)[C@H](OC(=O)C6CC6)C(=C4C)C5(C)C)[C@H](C=C(C)C)NC(=O)OC(C)(C)C)nc(NCCOCCOCCOCCNC(=O)CCCC[C@@H]4SC[C@@H]5NC(=O)N[C@@H]54)n3)nn2)C(=O)OCc2c1cc1n(c2=O)Cc2cc3ccccc3nc2-1` (stereo not given in full), the IC50 in series [5] (Homo sapiens, MCF7, 72 h) was determined as 19 nM; in series [6] (Mus musculus, ID8, 72 h), 23.4 nM; in series [18] (Mus musculus, ID8, 24 h), 5.7 nM; in series [10], 39.1 nM; in series [11] (Homo sapiens, MX1, 72 h), 51.7 nM; in series [12] it was 742 nM. Moreover, the half-inhibitory concentration (IC50) in series [19] (Mus musculus, L1210, 24 h) is 7.4 nM; in series [20] (Homo sapiens, MX1, 24 h), 9.8 nM; in series [23] (Homo sapiens, MCF7, 24 h) it was 3.2 nM. Also, the Drug uptake entry in [21] and in [22] was “Active” in each case.

As to `CC[C@@]1(OC(=O)CCC(=O)NCCOCCOCCOCCn2cc(CNc3nc(NCCNC(=O)CCC(C)SSc4ccccc4CC(=O)O[C@@H](C(=O)O[C@H]4C[C@@]5(O)[C@@H](OC(=O)c6ccccc6)[C@@H]6[C@]7(OC(C)=O)CCO[C@@H]7C[C@H](O)[C@@]6(C)C(=O)[C@H](OC(=O)C6CC6)C(=C4C)C5(C)C)[C@H](C=C(C)C)NC(=O)OC(C)(C)C)nc(NCCOCCOCCOCCNC(=O)CCCC[C@@H]4SC[C@@H]5NC(=O)N[C@@H]54)n3)nn2)C(=O)OCc2c1cc1n(c2=O)Cc2cc3ccccc3nc2-1` (stereo not given in full), the IC50 in series [5] (mcf7) amounted to 21.1 nM; in [24] it was 868 nM; in series [6] (id8), 25.6 nM; in series [18] (id8), 10.3 nM; in [11] (mx1) it was 65.1 nM; in series [19] (l1210), 13.7 nM. Besides, the IC50 worked out at 20.8 nM in series [20] (mx1), 42.5 nM in [25] and 9.4 nM in [23] (mcf7).

Turning to `CC(=O)O[C@@]12CCO[C@@H]1C[C@H](O)[C@@]1(C)C(=O)[C@H](OC(=O)C3CC3)C3=C(C)[C@@H](OC(=O)[C@H](OC(=O)Cc4ccccc4SSC(C)CCC(=O)NCCNc4nc(NCCOCCOCCOCCNC(=O)CCCC[C@@H]5SC[C@@H]6NC(=O)N[C@@H]65)nc(NCc5cn(CCOCCOCCOCCNC(=O)CCC(C)SSc6ccccc6CC(=O)Oc6ccccc6)nn5)n4)[C@H](C=C(C)C)NC(=O)OC(C)(C)C)C[C@@](O)([C@@H](OC(=O)c4ccccc4)[C@H]21)C3(C)C` (stereo not given in full), the IC50 worked out at 23.1 nM in series [5] (mcf7); 941 nM in [24]; 26.7 nM in [6] (id8); 15.6 nM in series [18] (id8); 66.9 nM in [11] (mx1); 14.4 nM in series [19] (l1210). Further, the IC50 in series [20] (mx1) came to 23.6 nM; in series [25] it was 50.9 nM; in series [23] (mcf7), 9.9 nM.

Consider `CC[C@@]1(OC(=O)Cc2ccccc2SSC(C)CCC(=O)NCCOCCOCCOCCn2cc(CNc3nc(NCCNC(=O)CCC(C)SSc4ccccc4CC(=O)Oc4ccccc4)nc(NCCOCCOCCOCCNC(=O)CCCC[C@@H]4SC[C@@H]5NC(=O)N[C@@H]54)n3)nn2)C(=O)OCc2c1cc1n(c2=O)Cc2cc3ccccc3nc2-1` (stereo not given in full), for which the IC50 in [5] (mcf7) is 1260 nM; in series [24] it was 1440 nM; in series [6] (id8) it was over 5000 nM; in [18] (id8), 2390 nM; in series [11] (mx1) it was over 5000 nM; in series [19] (l1210), 177 nM. Further, the values for the IC50 in series [20] (mx1), in series [25] and in series [23] (mcf7) were over 5000 nM, 319 nM and 538 nM, respectively.

Consider `CC[C@@]1(O)C(=O)OCc2c1cc1n(c2=O)Cc2cc3ccccc3nc2-1` [CAMPTOTHECIN], for which the IC50 in series [5] (Homo sapiens, MCF7, 72 h) came to 65.1 nM; in series [6] (Mus musculus, ID8, 72 h) it was 474 nM; in series [10] it was 510 nM; in series [11] (Homo sapiens, MX1, 72 h), 1700 nM; in series [12] it was 786 nM.
